Results on six molecules are retold here after ChEMBL document CHEMBL1131015, “Homonojirimycin isomers and N-alkylated homonojirimycins: structural and conformational basis of inhibition of glycosidases” (J Med Chem, 1998).

One assay is filed under the species Rattus norvegicus. The settings on record: 1000 uM.
The target in assay [1] is T1, Tissue alpha-L-fucosidase (Rattus norvegicus) (UniProt P17164).
T1 sequence (whole entry): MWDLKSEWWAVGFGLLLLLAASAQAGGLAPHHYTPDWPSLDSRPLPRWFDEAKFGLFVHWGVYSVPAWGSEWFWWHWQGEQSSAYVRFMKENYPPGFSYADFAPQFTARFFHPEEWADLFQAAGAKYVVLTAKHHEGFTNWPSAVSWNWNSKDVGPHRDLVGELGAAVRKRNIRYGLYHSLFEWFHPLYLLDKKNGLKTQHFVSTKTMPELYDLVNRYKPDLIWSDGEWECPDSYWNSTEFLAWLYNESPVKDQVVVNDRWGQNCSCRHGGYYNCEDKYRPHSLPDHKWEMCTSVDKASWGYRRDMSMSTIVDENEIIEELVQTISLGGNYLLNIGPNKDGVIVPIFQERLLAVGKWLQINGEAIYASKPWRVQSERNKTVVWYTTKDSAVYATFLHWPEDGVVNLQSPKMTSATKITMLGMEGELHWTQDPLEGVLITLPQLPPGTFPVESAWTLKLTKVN
The settings on record: 1000 uM.

In assay [2] the target is Alpha-galactosidase (Coffea arabica) (UniProt Q42656). The settings on record: 1000 uM.
The species entered for the next assay is Bos taurus. As to conditions: 1000 uM.
Assay [3] in a line: Inhibitory activity measured against beta-galactosidase of bovine liver by colorimetric assay using the D-glucose oxidase-peroxidase method. The settings on record: in the assay text read “p-nitrophenyl glycoside method” for “D-glucose oxidase-peroxidase method”. Further details: species or system Bos taurus. The method, boiled down: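 Activity was measured with the appropriate p-nitrophenyl glycoside as substrate at each enzyme's optimum pH. The reaction was stopped with 400 mM Na2CO3, and released p-nitrophenol was read spectrophotometrically at 400 nm.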

The nature of assay [4]: Inhibitory activity measured against beta-galactosidase of rat intestinal lactase by colorimetric assay using the D-glucose oxidase-peroxidase method. The method, boiled down:
(§1)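 Enzyme source was brush border membranes from the intestine of male Wistar rats. Each activity was run with the appropriate disaccharide as substrate at that enzyme's optimum pH. Released D-glucose was quantified colorimetrically by the glucose oxidase–peroxidase method.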

Assay [5] is described as follows: Inhibitory activity measured against beta-galactosidase of rat intestinal lactase by colorimetric assay using the D-glucose oxidase-peroxidase method. The method, boiled down: as §1

Some results are limits rather than exact numbers.

Chain of Alpha-galactosidase (Coffea arabica) (Q42656 whole entry, looked up): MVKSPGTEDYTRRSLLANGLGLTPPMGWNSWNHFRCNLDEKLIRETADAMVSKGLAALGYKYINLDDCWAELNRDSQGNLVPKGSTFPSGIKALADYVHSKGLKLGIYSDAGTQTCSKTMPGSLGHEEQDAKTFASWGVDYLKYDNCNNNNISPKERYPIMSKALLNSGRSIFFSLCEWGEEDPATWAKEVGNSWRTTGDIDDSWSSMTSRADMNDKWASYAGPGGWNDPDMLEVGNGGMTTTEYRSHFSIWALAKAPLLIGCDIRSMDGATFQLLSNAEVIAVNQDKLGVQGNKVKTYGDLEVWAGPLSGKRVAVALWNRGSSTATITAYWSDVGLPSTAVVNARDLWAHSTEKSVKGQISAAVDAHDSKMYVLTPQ

With `OC[C@H]1N[C@H](CO)[C@@H](O)[C@H](O)[C@H]1O`, the inhibition (in the assay listed under Rattus norvegicus; in assay [1]; in assay [2]; in the assay listed under Bos taurus) was under 50% throughout.

As for `OC[C@@H]1N[C@H](CO)[C@@H](O)[C@H](O)[C@@H]1O`, the inhibition (in the assay filed under Rattus norvegicus; in assay [2]; in the assay listed under Bos taurus) was under 50% each time.

As for `OC[C@H]1N[C@H](CO)[C@@H](O)C(O)[C@@H]1O` (stereo partly drawn), the inhibition (in the assay listed under Rattus norvegicus; in assay [2]; in the assay filed under Bos taurus) was under 50% in each case.

For the molecule `OCC1NC(CO)[C@@H](O)C(O)C1O` (stereo partly drawn), the figures for the half-inhibitory concentration (IC50) in assay [3] and in assay [4] were 86 µM and 130 µM, respectively.

`OC[C@@H]1N[C@H](CO)[C@@H](O)[C@H](O)[C@H]1O`: the inhibition (in the assay filed under Rattus norvegicus; in assay [1]; in assay [2]; in the assay filed under Bos taurus) was under 50% each time.

In assay [1], `OC[C@H]1N[C@H](CO)[C@H](O)C(O)[C@H]1O` (stereo partly drawn) gave an inhibition of under 50%. In assay [5], this molecule registered an IC50 of 290 µM.
